Laboratory results as given in ChEMBL document CHEMBL1143775, “Convenient one pot synthesis of some novel derivatives of thiazolo[2,3-b]dihydropyrimidinone possessing 4-methylthiophenyl moiety and evaluation of their antibacterial and antifungal activities” (2007).
≈ marks a conversion by molar mass, not a printed value.

Tests used:
Assay type in all cases: functional
Escherichia coli [1] = test: Antibacterial activity against Escherichia coli ATCC 25922
Summary of the method: (§1)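 Compound-loaded discs were placed on nutrient agar inoculated separately with fresh bacterial strains. Plates were incubated at 37 °C for 24 h with separate solvent and growth controls. Zone of inhibition and MIC were measured. Ciprofloxacin was the reference drug.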

Aspergillus flavus [2] = test: Antifungal activity against Aspergillus flavus NCIM 524 at 10 ug/ml; settings: read-out: IZ
Summary of the method: (§2)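 Serial dilution method on Sabouraud agar (peptone, D-glucose, agar; pH 5.7) seeded with a saline spore suspension made from a loopful of each strain. Plates were dried for 1 h at incubator temperature. Test solutions in DMSO went into punched wells, with a DMSO control. Incubation was at 37 °C for 3–4 days. Zone of inhibition and MIC were read against ciclopiroxolamine as standard.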

Staphylococcus aureus [3] = test: Antibacterial activity against Staphylococcus aureus ATCC 25923; summary of the method: as §1
Pseudomonas aeruginosa [4] = test: Antibacterial activity against Pseudomonas aeruginosa ATCC 27853; summary of the method: as §1
Aspergillus fumigatus [5] = test: Antifungal activity against Aspergillus fumigatus NCIM 902 by dilution method; summary of the method: as §2
Escherichia coli [6] = test: Antibacterial activity against Escherichia coli ATCC 25922 at 10 ug/ml; settings: read-out: IZ; summary of the method: as §1
Pseudomonas aeruginosa [7] = test: Antibacterial activity against Pseudomonas aeruginosa ATCC 27853 at 10 ug/ml; settings: read-out: IZ; summary of the method: as §1
Klebsiella pneumoniae [8] = test: Antibacterial activity against Klebsiella pneumoniae at 10 ug/ml; settings: read-out: IZ; summary of the method: as §1
Klebsiella pneumoniae [9] = test: Antibacterial activity against Klebsiella pneumoniae; summary of the method: as §1
Candida albicans [10] = test: Antifungal activity against Candida albicans NCIM 3100 at 10 ug/ml; settings: read-out: IZ; summary of the method: as §2
Aspergillus flavus [11] = test: Antifungal activity against Aspergillus flavus NCIM 524 by dilution method; summary of the method: as §2
Staphylococcus aureus [12] = test: Antibacterial activity against Staphylococcus aureus ATCC 25923 at 10 ug/ml by disk diffusion method; settings: read-out: IZ; summary of the method: as §1
Talaromyces marneffei [13] = test: Antifungal activity against Penicillium marneffei by dilution method; summary of the method: as §2
Candida albicans [14] = test: Antifungal activity against Candida albicans NCIM 3100 by dilution method; summary of the method: as §2
Talaromyces marneffei [15] = test: Antifungal activity against Penicillium marneffei at 10 ug/ml; settings: read-out: IZ; summary of the method: as §2
Aspergillus fumigatus [16] = test: Antifungal activity against Aspergillus fumigatus NCIM 902 at 10 ug/ml; settings: read-out: IZ; summary of the method: as §2

Row | SMILES | MIC (Escherichia coli [1]) [µg/mL] | zone of inhibition at 10 µg/mL (Aspergillus flavus [2]) [mm] | MIC (Staphylococcus aureus [3]) [µg/mL] | MIC (Pseudomonas aeruginosa [4]) [µg/mL] | MIC (Aspergillus fumigatus [5]) [µg/mL] | zone of inhibition at 10 µg/mL (Escherichia coli [6]) [mm] | zone of inhibition at 10 µg/mL (Pseudomonas aeruginosa [7]) [mm] | zone of inhibition at 10 µg/mL (Klebsiella pneumoniae [8]) [mm] | MIC (Klebsiella pneumoniae [9]) [µg/mL] | zone of inhibition at 10 µg/mL (Candida albicans [10]) [mm] | MIC (Aspergillus flavus [11]) [µg/mL] | zone of inhibition at 10 µg/mL (Staphylococcus aureus [12]) [mm] | MIC (Talaromyces marneffei [13]) [µg/mL] | MIC (Candida albicans [14]) [µg/mL] | zone of inhibition at 10 µg/mL (Talaromyces marneffei [15]) [mm] | zone of inhibition at 10 µg/mL (Aspergillus fumigatus [16]) [mm]
1 | CCOC(=O)C1=C(C)N=c2s/c(=C\c3ccc(F)c(Oc4ccccc4)c3)c(=O)n2C1c1ccc(SC)cc1 (stereo unspecified) | 25 (≈ 44.6 µM) | 18 | 12.5 (≈ 22.3 µM) | 12.5 (≈ 22.3 µM) | 12.5 (≈ 22.3 µM) | 10 | 12 | 12 | 12.5 (≈ 22.3 µM) | 20 | 12.5 (≈ 22.3 µM) | 19 | 6 (≈ 10.7 µM) | 6 (≈ 10.7 µM) | 19 | 12
2 | CCOC(=O)C1=C(C)N=c2s/c(=C\c3ccc(-c4ccc([N+](=O)[O-])cc4)o3)c(=O)n2C1c1ccc(SC)cc1 (stereo unspecified) | 25 (≈ 44.5 µM) | 12 | 25 (≈ 44.5 µM) | 12.5 (≈ 22.3 µM) | 12.5 (≈ 22.3 µM) | 12 | 13 | 11 | 12.5 (≈ 22.3 µM) | 12 | 25 (≈ 44.5 µM) | 10 | 12.5 (≈ 22.3 µM) | 12.5 (≈ 22.3 µM) | 11 | 17
3 | CCOC(=O)C1=C(C)N=c2s/c(=C\c3ccc(-c4ccc(Cl)cc4)o3)c(=O)n2C1c1ccc(SC)cc1 (stereo unspecified) | 25 (≈ 45.4 µM) | 17 | 25 (≈ 45.4 µM) | 12.5 (≈ 22.7 µM) | 12.5 (≈ 22.7 µM) | 10 | 10 | 12 | 12.5 (≈ 22.7 µM) | 19 | 12.5 (≈ 22.7 µM) | 12 | 12.5 (≈ 22.7 µM) | 6 (≈ 10.9 µM) | 11 | 10
4 | CCOC(=O)C1=C(C)N=c2s/c(=C\c3ccc(F)cc3)c(=O)n2C1c1ccc(SC)cc1 (stereo unspecified) | 12.5 (≈ 26.7 µM) | 18 | 12.5 (≈ 26.7 µM) | 12.5 (≈ 26.7 µM) | 6 (≈ 12.8 µM) | 17 | 10 | 20 | 6 (≈ 12.8 µM) | 19 | 12.5 (≈ 26.7 µM) | 18 | 6 (≈ 12.8 µM) | 6 (≈ 12.8 µM) | 20 | 20
5 | CCOC(=O)C1=C(C)N=c2s/c(=C\c3ccc(O)cc3)c(=O)n2C1c1ccc(SC)cc1 (stereo unspecified) | 25 (≈ 53.6 µM) | 10 | 25 (≈ 53.6 µM) | 12.5 (≈ 26.8 µM) | 12.5 (≈ 26.8 µM) | 12 | 15 | 12 | 12.5 (≈ 26.8 µM) | 10 | 25 (≈ 53.6 µM) | 12 | 12.5 (≈ 26.8 µM) | 12.5 (≈ 26.8 µM) | 12 | 10
6 | CCOC(=O)C1=C(C)N=c2s/c(=C\c3ccc4c(c3)OCO4)c(=O)n2C1c1ccc(SC)cc1 (stereo unspecified) | 25 (≈ 50.5 µM) | 12 | 25 (≈ 50.5 µM) | 12.5 (≈ 25.3 µM) | 12.5 (≈ 25.3 µM) | 10 | 10 | 10 | 12.5 (≈ 25.3 µM) | 11 | 25 (≈ 50.5 µM) | 10 | 12.5 (≈ 25.3 µM) | 12.5 (≈ 25.3 µM) | 10 | 12
7 | CCOC(=O)C1=C(C)N=c2s/c(=C\c3ccc(OC)cc3)c(=O)n2C1c1ccc(SC)cc1 (stereo unspecified) | 25 (≈ 52 µM) | 17 | 25 (≈ 52 µM) | 6 (≈ 12.5 µM) | 6 (≈ 12.5 µM) | 10 | 24 | 21 | 6 (≈ 12.5 µM) | 20 | 12.5 (≈ 26 µM) | 12 | 12.5 (≈ 26 µM) | 6 (≈ 12.5 µM) | 12 | 21
8 | CCOC(=O)C1=C(C)N=c2s/c(=C\c3ccc(Cl)cc3Cl)c(=O)n2C1c1ccc(SC)cc1 (stereo unspecified) | 25 (≈ 48.1 µM) | 10 | 12.5 (≈ 24.1 µM) | 12.5 (≈ 24.1 µM) | 12.5 (≈ 24.1 µM) | 11 | 13 | 10 | 12.5 (≈ 24.1 µM) | 12 | 25 (≈ 48.1 µM) | 18 | 12.5 (≈ 24.1 µM) | 12.5 (≈ 24.1 µM) | 10 | 11
9 | CCOC(=O)C1=C(C)N=c2s/c(=C\c3ccc(O)c(OC)c3)c(=O)n2C1c1ccc(SC)cc1 (stereo unspecified) | 12.5 (≈ 25.2 µM) | 11 | 12.5 (≈ 25.2 µM) | 6 (≈ 12.1 µM) | 6 (≈ 12.1 µM) | 18 | 23 | 18 | 12.5 (≈ 25.2 µM) | 10 | 25 (≈ 50.3 µM) | 20 | 6 (≈ 12.1 µM) | 12.5 (≈ 25.2 µM) | 19 | 21
10 | CCOC(=O)C1=C(C)N=c2s/c(=C\c3ccc(-c4ccc(Cl)cc4Cl)o3)c(=O)n2C1c1ccc(SC)cc1 (stereo unspecified) | 25 (≈ 42.7 µM) | 18 | 12.5 (≈ 21.3 µM) | 6 (≈ 10.2 µM) | 12.5 (≈ 21.3 µM) | 11 | 23 | 20 | 6 (≈ 10.2 µM) | 20 | 12.5 (≈ 21.3 µM) | 19 | 6 (≈ 10.2 µM) | 6 (≈ 10.2 µM) | 18 | 10
11 | CCOC(=O)C1=C(C)N=c2s/c(=C\c3ccc(-c4ccc(Br)cc4)o3)c(=O)n2C1c1ccc(SC)cc1 (stereo unspecified) | 12.5 (≈ 21 µM) | 18 | 12.5 (≈ 21 µM) | 6 (≈ 10.1 µM) | 12.5 (≈ 21 µM) | 18 | 23 | 20 | 6 (≈ 10.1 µM) | 19 | 12.5 (≈ 21 µM) | 18 | 6 (≈ 10.1 µM) | 6 (≈ 10.1 µM) | 20 | 12
12 | CCOC(=O)C1=C(C)N=c2s/c(=C\c3ccc(SC)cc3)c(=O)n2C1c1ccc(SC)cc1 (stereo unspecified) | 25 (≈ 50.3 µM) | 10 | 25 (≈ 50.3 µM) | 12.5 (≈ 25.2 µM) | 12.5 (≈ 25.2 µM) | 12 | 13 | 12 | 12.5 (≈ 25.2 µM) | 10 | 25 (≈ 50.3 µM) | 10 | 12.5 (≈ 25.2 µM) | 12.5 (≈ 25.2 µM) | 12 | 12
13 | CCOC(=O)C1=C(C)N=c2s/c(=C\c3ccc(Cl)cc3)c(=O)n2C1c1ccc(SC)cc1 (stereo unspecified) | 25 (≈ 51.5 µM) | 12 | 25 (≈ 51.5 µM) | 12.5 (≈ 25.8 µM) | 12.5 (≈ 25.8 µM) | 10 | 12 | 10 | 12.5 (≈ 25.8 µM) | 11 | 25 (≈ 51.5 µM) | 10 | 12.5 (≈ 25.8 µM) | 12.5 (≈ 25.8 µM) | 10 | 11
14 | O=C(O)c1cn(C2CC2)c2cc(N3CCNCC3)c(F)cc2c1=O [CIPROFLOXACIN] | 12.5 (≈ 37.7 µM) | – | 12.5 (≈ 37.7 µM) | 6 (≈ 18.1 µM) | – | 18 | 25 | 20 | 6 (≈ 18.1 µM) | – | – | 19 | – | – | – | –
